High-throughput results as filed in PubChem BioAssay.
NPR2 activator = human GC-B receptor activators, primary screen, HEK293 GC-B cells, cGMP TR-FRET, EC30 CNP. Atrial natriuretic peptide receptor 2 (Homo sapiens), P20594. 0% at EC30 CNP, 100% saturating CNP. activation, % at 10 µM. 370,000 compounds, 0.11% hits. AID 1920062, 2024;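 active means activation at 10 µM reaching about 35% in either raw or pattern-adjusted values, limit read from the data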
GC-A act = GC-A stimulated cGMP production enhancers – HEK293 GC-A cells, cGMP TR-FRET, EC30 ANP, primary screen; Atrial natriuretic peptide receptor 1 (Homo sapiens), P16066; 0% at EC30 ANP, 100% saturating ANP; activation, % at 10 µM; 370,000 compounds, 0.14% hits; in the data active means activation above about 40%
Vif inh = HIV Vif self-association inhibitors, primary screen, imaging, HEK293T, single point; HEK293T cells, Vif self-association by quenched fluorescence, 24 h; 340,000 compounds, 0.35% hits; inhibition, % at 7.49 µM; AID 602346, 2012; in the data active means inhibition above about 50%, passing the limit was not always enough
Xi reactivation = activators of inactive X chromosome reactivation, primary screen, imaging, XiGFP fibroblasts, GFP high-content imaging, set 2. XiGFP mouse fibroblasts, % GFP-positive cells imaging, 3 d; cells co-treated with 5-aza-dC sensitizer; scaled so ellipticine positive control = 100%. 360,000 compounds, 0.055% hits. activation, % at 7.58 µM;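 active means mean normalized replicate activation at least 10% and every replicate at or above 10%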;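 further: 0% = median of on-plate neutral control wells and 100% = ellipticine 6 µM median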
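System: XiGFP fibroblasts, SV40-immortalized. Medium: DMEM plus 5-aza-dC sensitizer. Doses: single point. Timing: 3 d treatment, 15 min room-temperature fixation. Control set: ellipticine 6 µM.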
N-glyco inh = increase of ERlucT glycosylation luciferase signal, primary screen, N-linked glycosylation inhibitor project, D54 ERlucT cells, luminescence, set 2. D54 ERlucT glycosylation luciferase reporter, 24 h; percent of 100 nM tunicamycin response. reporter increase, % at 12.5 µM. 360,000 compounds, 0.23% hits. AID 588692, 2011;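 active means mean luciferase reporter signal, scaled so untreated is 0 and the glycosylation-blocking control 100, at or above a set limit in every replicate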;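 further: luciferase carries N-glycosylation sites so blocking glycosylation raises the light; 0% = median of neutral control wells and 100% = median of 100 nM tunicamycin wells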
CaV13 ICDI inh = Primary screen for inhibitors of IQ motif and Ca2+-dependent inactivation inhibitor domain binding in CACNA1D, Förster resonance energy transfer in living cells, … | HEK cells, CFP/YFP FRET ICDI-IQ, plate reader, 10 min; percent FRET-ratio fall versus neutral wells | inhibition, % at 12.3 µM | 340,000 compounds, 0.098% hits;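 active means mean replicate inhibition of at least 30% and at least 1% of replicates passing that level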;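 further: 0% = median of the neutral control wells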
Active calls of the source: *; i = inactive; nt = no result given; + = active, no number; ! = not active in a repeat. A selection: hits, their analogues and other compounds. The true share with any hit is near 0.7%.

SMILES	NPR2 activator	GC-A act	Vif inh	Xi reactivation	N-glyco inh	CaV13 ICDI inh
O=C(CCc1c[nH]c2ccccc12)OCC(=O)c1ccccc1	5.2	0.9	-5.0	0.1	6.0	36.3*
COc1ccc(-c2ccc3c(c2)[C@H]2[C@H](CCN2S(=O)(=O)c2ccc(OC)cc2)[C@H](CO)N3C)cc1	nt	nt	nt	-0.1	nt	nt
COC(=O)CCS(=O)(=O)c1nc(-c2ccccc2)cc(C(F)(F)F)n1	nt	nt	13.2	nt	-14.2	nt
Cc1cc(NCCN2CCOCC2)c2ccc3ccccc3c2n1	19.6	27.9	1.4	0.0	38.4*	-18.9
O=C(c1cccc(F)c1)N1CC(=O)N2[C@H](C1)[C@H](c1ccc(-c3ccccc3F)cc1)[C@@H]2CO	nt	nt	nt	0.0	nt	nt
Cc1nnc(SC(C)C(=O)Nc2sc3c(c2C#N)CCCC3)[nH]c1=O (stereo not drawn)	1.1	3.0	53.0*	0.3	1.3	-3.0
C/C=C/c1cnc2c(c1)C(=O)N([C@H](C)CO)C[C@@H](C)[C@@H](CN(C)C(=O)Nc1ccccc1F)O2	nt	nt	nt	0.3	nt	nt
COCC(=O)OC/C(O)=C(\C#N)c1nc2ccccc2[nH]1	-6.3	-1.5	-4.7	nt	32.2*	-13.1
CC(C)(C)OC(=O)NCCCC[C@H](NC(=O)c1nc[nH]c1C(=O)N1CCc2ccccc2C1)C(=O)OC(C)(C)C	-1.2	2.2	-1.3	0.6	1.6	-5.6
Cc1ccc(CN(C)C[C@@H]2OCc3cn(nn3)CCCC(=O)N([C@@H](C)CO)C[C@H]2C)cc1	nt	nt	nt	0.0	nt	nt
N#Cc1ccc(-c2cccnc2)nc1SCc1ccc(Cl)cc1Cl	42.0*	35.2	6.6	nt	-0.5	-2.5
CCOC(=O)CCC(=O)NCc1ccc2c(c1)cc(C)n2C	1.2	2.4	-0.2	nt	0.8	-4.5
O=C(/C=C/c1ccccc1)Nc1ncn[nH]1	-2.5	4.5	59.4*	nt	16.2	-8.0
CCCN1C[C@H](C)[C@@H](OC)CN(C)C(=O)c2cc(NC(=O)COC)ccc2OC[C@H]1C	nt	nt	nt	0.3	nt	nt
CCCCC(=O)NCc1ccc2c(c1)cc(C)n2C	2.5	3.2	67.7*	nt	1.3	-6.3
N=c1c(S(=O)(=O)c2ccc(Cl)cc2)cc2c(=O)n3ccccc3nc2n1CCc1ccccc1	-3.4	2.7	8.3	0.3	50.2*	-2.2
Cc1ccc(Nc2cc(=O)[nH]c(=O)[nH]2)cc1C	2.6	-1.6	56.8*	0.0	2.8	-3.6
CCOC(=O)COn1c(=O)c(-c2ccc(OC)cc2)[n+]([O-])c2ccccc21	2.4	-2.0	-4.4	0.0	3.5	-4.9
CC1=C(C)/C(=N\OS(=O)(=O)c2ccccc2)C=CC1=O	nt	nt	55.5*	nt	4.3	nt
COc1ccc2c3c([nH]c2c1)[C@H](CO)N(Cc1cccnc1)CC31CN(C(=O)c2cccnc2)C1	nt	nt	nt	0.2	nt	nt
Cc1cnc(NC(=O)CSc2nnc(COc3c(C)cccc3C)o2)s1	96.8*	0.7	-6.8	0.2	-0.3	-2.6
CCOC(=O)c1c(NC(C)=O)sc2c(OCC(O)CN(CC)CC)c(Br)ccc12 (stereo not drawn)	-3.5	-0.7	-10.6	0.1	7.3	-4.2
O=C(/C=C(\c1ccc(Cl)cc1)n1cncn1)c1ccc(Cl)cc1	nt	nt	-7.3	nt	26.7*	nt
COc1cccc(C(NC(C)=O)c2nc(-c3ccccc3C)cs2)c1 (stereo not drawn)	0.3	-1.3	0.5	-0.1	45.0*	-4.8
O=C(C[C@H]1CC[C@@H]2[C@H](COC[C@@H](O)CN2Cc2cccc(Cl)c2)O1)N1CCOCC1	nt	nt	nt	0.1	nt	nt
SMILES	NPR2 activator	GC-A act	Vif inh	Xi reactivation	N-glyco inh	CaV13 ICDI inh
CC1=CCC(C(=O)O)C(C(=O)Nc2cccnc2)C1 (stereo not drawn)	2.8	-2.3	50.6*	0.0	3.2	-6.3
O=C1Cc2c(-c3ccccc3)cc(-c3cccc(Cl)c3)nc2-c2ccccc2N1	-6.5	-3.8	0.5	0.0	72.3*	-6.1
Cc1cc(C=O)c(C)n1-c1sc2c(c1C(=O)O)CCCC2	3.0	-0.2	28.5	0.0	-0.4	-5.4
O=C(Nc1ccccc1F)Nc1ccccc1N1CCCCC1	-2.9	1.9	5.6	0.0	-3.6	-4.7
COc1ccc(C(=O)C=Cc2ccc(OCc3ccccc3)c(OC)c2)cc1OC	1.6	-6.7	-13.7	0.9	51.5*	-7.4
Cc1[nH]nc(-c2ccc(OCc3cnn(-c4ccccc4)c3)c(C)c2O)c1Oc1ccccc1	-5.1	-0.4	11.9	nt	-2.1	nt
S=C(S)N1CCCC1	4.7	0.5	74.9*	0.1	-2.1	-4.6
Cc1ccnc(NC(=O)CCCOc2cc(=O)n(C)c3ccccc23)c1	-5.4	-3.8	97.1*	-0.1	25.8*!	-6.1
C[C@H]1CN([C@@H](C)CO)C(=O)Cc2cc(NC(=O)Nc3ccccc3)ccc2O[C@H]1CN(C)C(=O)Nc1ccc2c(c1)OCO2	nt	nt	nt	0.1	nt	nt
CN(C)S(=O)(=O)N1CCN(S(=O)(=O)N2CCOCC2)CC1	4.1	1.5	-3.3	0.0	0.5	-2.7
COc1ccc(C(=O)/C=C/c2ccc(OC)c(O)c2)c(F)c1	-1.6	4.6	-2.8	nt	54.7*	-9.2
COc1ccc(C=CC(=O)c2ccc(OC)c(OC)c2O)cc1OC	2.8	4.1	2.8	0.0	36.6*	-14.2
CCOC(=O)c1c(CCl)nc2ccccc2c1-c1ccccc1	-10.8	-4.4	-6.8	0.0	-1.3	-5.1
O=C(Nc1ccc2c(c1)nc1n2CCOC1)c1ccccc1	5.8	1.5	58.3*	nt	0.5	-4.1
COc1ccc(C(=O)NC2CCCCC2)cc1S(=O)(=O)N1CCCC1	1.2	-2.1	11.7	nt	0.7	-5.5
C[C@@H]1CCCCO[C@H](CN(C)C(=O)c2ccncc2)[C@@H](C)CN([C@H](C)CO)C(=O)c2cc(NC(=O)NC3CCCCC3)ccc2O1	nt	nt	nt	0.0	nt	nt
C/C(O)=C(\C#N)c1nc2ccccc2[nH]1	7.8	7.7	51.1*	nt	3.5	nt
COc1ccc(CN(C)C[C@H]2OCCCC[C@H](C)Oc3ccc(NC(=O)Nc4c(C)noc4C)cc3C(=O)N([C@H](C)CO)C[C@@H]2C)cc1	nt	nt	nt	-1.1	nt	nt
COc1ccc(C(=O)CSc2nnc(CNc3ccc(F)cc3)o2)cc1	-2.2	1.2	-11.0	-0.1	-1.7	-6.4
CCOc1ccccc1NC(=O)CN(c1ccc(OC)cc1)S(=O)(=O)c1c(C)noc1C	-4.5	-6.1	0.6	nt	33.5*	-4.3
COc1ccc2c3c(n(C)c2c1)[C@@H](CO)N(C(=O)CN1CCOCC1)CC31CN(C(C)=O)C1	nt	nt	nt	0.0	nt	nt
